# Experimental data: ChEMBL document CHEMBL1142516, “Design, synthesis, and structure-affinity relationships of novel series of sialosides as CD22-specific inhibitors” (J Med Chem, 2008)
# Assays:
# B-cell receptor CD22 = biological target: T1, B-cell receptor CD22 (Homo sapiens, UniProt P20273); assay: Binding affinity to biotinylated human CD22-human IgG1 chimeric protein expressed in mouse J558LST6 cells by flow cytometry; format: cell-based
# T1 sequence (P20273 whole entry): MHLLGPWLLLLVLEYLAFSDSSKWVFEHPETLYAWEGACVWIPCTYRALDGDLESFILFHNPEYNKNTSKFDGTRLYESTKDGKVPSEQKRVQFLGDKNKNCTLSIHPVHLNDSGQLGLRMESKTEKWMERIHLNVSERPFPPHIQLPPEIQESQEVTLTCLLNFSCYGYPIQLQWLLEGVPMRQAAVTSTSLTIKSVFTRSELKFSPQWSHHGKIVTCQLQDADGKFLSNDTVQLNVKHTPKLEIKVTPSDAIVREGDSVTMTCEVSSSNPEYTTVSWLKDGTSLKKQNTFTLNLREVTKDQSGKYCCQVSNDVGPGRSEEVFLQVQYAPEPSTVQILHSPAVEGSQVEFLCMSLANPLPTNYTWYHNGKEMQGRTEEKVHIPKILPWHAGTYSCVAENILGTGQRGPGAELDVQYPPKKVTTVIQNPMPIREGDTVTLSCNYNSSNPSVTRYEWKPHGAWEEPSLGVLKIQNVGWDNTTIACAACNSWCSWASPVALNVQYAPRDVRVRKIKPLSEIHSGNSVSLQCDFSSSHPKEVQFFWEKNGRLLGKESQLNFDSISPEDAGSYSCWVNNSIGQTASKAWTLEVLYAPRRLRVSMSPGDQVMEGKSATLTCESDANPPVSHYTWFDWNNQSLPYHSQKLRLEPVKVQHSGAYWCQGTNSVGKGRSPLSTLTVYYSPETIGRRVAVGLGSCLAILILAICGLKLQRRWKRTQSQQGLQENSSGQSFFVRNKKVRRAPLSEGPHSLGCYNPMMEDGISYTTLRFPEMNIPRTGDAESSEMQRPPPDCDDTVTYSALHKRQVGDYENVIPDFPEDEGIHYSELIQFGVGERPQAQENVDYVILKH
# Method in brief: (§1)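 IC50 from inhibition of CD22-Fc binding to alpha2,6-sialic acid on ST6GalI-transfected J558L mouse myeloma cells (J558LST6), incubated with CD22-Fc plus varied sialoside concentrations. Detection with Alexa Fluor 647-streptavidin, 30 min on ice, then flow cytometry. % binding = (A−B)/(C−B)×100 using MFI: A, sialoside sample; B, parent J558L; C, untreated J558LST6. IC50 taken as 50% binding inhibition; means of ≥3 independent determinations.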
# [1] = Binding affinity to biotinylated mouse CD22-human IgG1 chimeric protein expressed in mouse J558LST6 cells by flow cytometry; format: cell-based; method in brief: as §1
SMILES,IC50 (B-cell receptor CD22),IC50 [1]
COc1ccc(O[C@@H]2O[C@H](CO[C@]3(C(=O)O)C[C@H](O)[C@@H](NC(=O)CO)[C@H]([C@H](O)[C@H](O)CNCc4ccc(-c5ccc(C)cc5)cc4)O3)[C@H](O)[C@H](O)[C@H]2O)cc1,9.83 µM,27 µM
COc1ccc(O[C@@H]2O[C@H](CO[C@]3(C(=O)O)C[C@H](O)[C@@H](NC(=O)CO)[C@H]([C@H](O)[C@H](O)CNC(=O)C(c4ccccc4)c4ccccc4)O3)[C@H](O)[C@H](O)[C@H]2O)cc1,8.85 µM,63.5 µM
CCCCCC(=O)NC[C@@H](O)[C@@H](O)[C@@H]1O[C@@](OC[C@H]2O[C@@H](Oc3ccc(OC)cc3)[C@H](O)[C@@H](O)[C@H]2O)(C(=O)O)C[C@H](O)[C@H]1NC(=O)CO,40.9 µM,88.5 µM
COc1ccc(O[C@@H]2O[C@H](CO[C@]3(C(=O)O)C[C@H](O)[C@@H](NC(=O)CO)[C@H]([C@H](O)[C@H](O)CNCCCCc4ccc(-c5ccccc5)cc4)O3)[C@H](O)[C@H](O)[C@H]2O)cc1,6.22 µM,4.1 µM
COc1ccc(O[C@@H]2O[C@H](CO[C@]3(C(=O)O)C[C@H](O)[C@@H](NC(=O)CO)[C@H]([C@H](O)[C@H](O)CNC(=O)Cc4ccc5ccccc5c4)O3)[C@H](O)[C@H](O)[C@H]2O)cc1,1 µM,24.7 µM
COc1ccc(O[C@@H]2O[C@H](CO[C@]3(C(=O)O)C[C@H](O)[C@@H](NC(=O)CO)[C@H]([C@H](O)[C@H](O)CNC(=O)c4cccnc4)O3)[C@H](O)[C@H](O)[C@H]2O)cc1,132 µM,32.2 µM
C[Si](C)(C)CCO[C@@H]1O[C@H](CO[C@]2(C(=O)O)C[C@H](O)[C@@H](NC(=O)CO)[C@H]([C@H](O)[C@H](O)CO)O2)[C@H](O)[C@H](O)[C@H]1O,550 µM,833 µM
COc1ccc(O[C@@H]2O[C@H](CO[C@]3(C(=O)O)C[C@H](O)[C@@H](NC(=O)CO)[C@H]([C@H](O)[C@H](O)CNCC4CCCCC4)O3)[C@H](O)[C@H](O)[C@H]2O)cc1,37.7 µM,9.5 µM
COc1ccc(O[C@@H]2O[C@H](CO[C@]3(C(=O)O)C[C@H](O)[C@@H](NC(=O)CO)[C@H]([C@H](O)[C@H](O)CNC(=O)c4ccc5ccccc5c4)O3)[C@H](O)[C@H](O)[C@H]2O)cc1,2.6 µM,90 µM
COc1ccc(O[C@@H]2O[C@H](CO[C@]3(C(=O)O)C[C@H](O)[C@@H](NC(=O)CO)[C@H]([C@H](O)[C@H](O)CN)O3)[C@H](O)[C@H](O)[C@H]2O)cc1,85 µM,93.1 µM
COc1ccc(O[C@@H]2O[C@H](CO[C@]3(C(=O)O)C[C@H](O)[C@@H](NC(=O)CO)[C@H]([C@H](O)[C@H](O)CNC(=O)Cc4ccc(-c5ccccc5)cc4)O3)[C@H](O)[C@H](O)[C@H]2O)cc1,3.7 µM,6.2 µM
COc1ccc(O[C@@H]2O[C@H](CO[C@]3(C(=O)O)C[C@H](O)[C@@H](NC(=O)CO)[C@H]([C@H](O)[C@H](O)CNCCc4ccc(-c5ccccc5)cc4)O3)[C@H](O)[C@H](O)[C@H]2O)cc1,5.48 µM,11.2 µM
COc1ccc(O[C@@H]2O[C@H](CO[C@]3(C(=O)O)C[C@H](O)[C@@H](NC(=O)CO)[C@H]([C@H](O)[C@H](O)CNC(=O)CCc4ccc(O)cc4)O3)[C@H](O)[C@H](O)[C@H]2O)cc1,7.65 µM,139 µM
COc1ccc(O[C@@H]2O[C@H](CO[C@]3(C(=O)O)C[C@H](O)[C@@H](NC(=O)CO)[C@H]([C@H](O)[C@H](O)CNC(=O)c4ccc(-c5cccc(C(=O)O)c5)cc4)O3)[C@H](O)[C@H](O)[C@H]2O)cc1,7.13 µM,16.6 µM
COc1ccc(O[C@@H]2O[C@H](CO[C@]3(C(=O)O)C[C@H](O)[C@@H](NC(=O)CO)[C@H]([C@H](O)[C@H](O)CNC(=O)C4CCCCC4)O3)[C@H](O)[C@H](O)[C@H]2O)cc1,16 µM,65.3 µM
COc1ccc(O[C@@H]2O[C@H](CO[C@]3(C(=O)O)C[C@H](O)[C@@H](NC(=O)CO)[C@H]([C@H](O)[C@H](O)CNCc4ccc(-c5ccc(O)cc5)cc4)O3)[C@H](O)[C@H](O)[C@H]2O)cc1,0.24 µM,6.43 µM

# More lines, in order of falling IC50 (B-cell receptor CD22), values ahead:
IC50 (B-cell receptor CD22),IC50 [1],SMILES
193 µM,138 µM,COc1ccc(O[C@@H]2O[C@H](CO[C@]3(C(=O)O)C[C@H](O)[C@@H](NC(=O)CO)[C@H]([C@H](O)[C@H](O)CNC(=O)c4ccccc4O)O3)[C@H](O)[C@H](O)[C@H]2O)cc1
148 µM,497 µM,COc1ccc(O[C@@H]2O[C@H](CO[C@]3(C(=O)O)C[C@H](O)[C@@H](NC(=O)CO)[C@H]([C@H](O)[C@H](O)CO)O3)[C@H](O)[C@H](O)[C@H]2O)cc1
123 µM,25.7 µM,COc1ccc(O[C@@H]2O[C@H](CO[C@]3(C(=O)O)C[C@H](O)[C@@H](NC(=O)CO)[C@H]([C@H](O)[C@H](O)CNCc4ccccc4)O3)[C@H](O)[C@H](O)[C@H]2O)cc1
116 µM,161 µM,COc1ccc(O[C@@H]2O[C@H](CO[C@]3(C(=O)O)C[C@H](O)[C@@H](NC(=O)CO)[C@H]([C@H](O)[C@H](O)CNC(=O)c4cc(Cl)ccc4O)O3)[C@H](O)[C@H](O)[C@H]2O)cc1
73.3 µM,23.4 µM,COc1ccc(O[C@@H]2O[C@H](CO[C@]3(C(=O)O)C[C@H](O)[C@@H](NC(=O)CO)[C@H]([C@H](O)[C@H](O)CNC(=O)c4ccc(-c5ccc(C(=O)O)cc5)cc4)O3)[C@H](O)[C@H](O)[C@H]2O)cc1
45 µM,48 µM,COc1ccc(O[C@@H]2O[C@H](CO[C@]3(C(=O)O)C[C@H](O)[C@@H](NC(=O)CO)[C@H]([C@H](O)[C@H](O)CNCc4ccc(-c5ccc(C(F)(F)F)cc5)cc4)O3)[C@H](O)[C@H](O)[C@H]2O)cc1
21.1 µM,66.8 µM,COc1ccc(O[C@@H]2O[C@H](CO[C@]3(C(=O)O)C[C@H](O)[C@@H](NC(=O)CO)[C@H]([C@H](O)[C@H](O)CNC(=O)CCCc4ccc5ccc6cccc7ccc4c5c67)O3)[C@H](O)[C@H](O)[C@H]2O)cc1
10.4 µM,168 µM,COc1ccc(O[C@@H]2O[C@H](CO[C@]3(C(=O)O)C[C@H](O)[C@@H](NC(=O)CO)[C@H]([C@H](O)[C@H](O)CNC(=O)CCc4ccccc4)O3)[C@H](O)[C@H](O)[C@H]2O)cc1
7.48 µM,32.7 µM,COc1ccc(O[C@@H]2O[C@H](CO[C@]3(C(=O)O)C[C@H](O)[C@@H](NC(=O)CO)[C@H]([C@H](O)[C@H](O)CNCc4ccc(-c5cccc(C(=O)O)c5)cc4)O3)[C@H](O)[C@H](O)[C@H]2O)cc1
4.3 µM,2.9 µM,COc1ccc(O[C@@H]2O[C@H](CO[C@]3(C(=O)O)C[C@H](O)[C@@H](NC(=O)CO)[C@H]([C@H](O)[C@H](O)CNC(=O)Cc4ccc(-c5cccc(O)c5)cc4)O3)[C@H](O)[C@H](O)[C@H]2O)cc1
1.76 µM,30 µM,COc1ccc(O[C@@H]2O[C@H](CO[C@]3(C(=O)O)C[C@H](O)[C@@H](NC(=O)CO)[C@H]([C@H](O)[C@H](O)CNCc4ccc(-c5ccc(OC)cc5)cc4)O3)[C@H](O)[C@H](O)[C@H]2O)cc1
1.73 µM,16.5 µM,COc1ccc(O[C@@H]2O[C@H](CO[C@]3(C(=O)O)C[C@H](O)[C@@H](NC(=O)CO)[C@H]([C@H](O)[C@H](O)CNCc4ccc(-c5cccc(O)c5)cc4)O3)[C@H](O)[C@H](O)[C@H]2O)cc1
1.1 µM,52.9 µM,COc1ccc(O[C@@H]2O[C@H](CO[C@]3(C(=O)O)C[C@H](O)[C@@H](NC(=O)CO)[C@H]([C@H](O)[C@H](O)CNC(=O)c4ccc(-c5ccccc5)cc4)O3)[C@H](O)[C@H](O)[C@H]2O)cc1
0.9 µM,1.7 µM,COc1ccc(O[C@@H]2O[C@H](CO[C@]3(C(=O)O)C[C@H](O)[C@@H](NC(=O)CO)[C@H]([C@H](O)[C@H](O)CNC(=O)Cc4ccc(-c5ccc(O)cc5)cc4)O3)[C@H](O)[C@H](O)[C@H]2O)cc1
0.47 µM,16.3 µM,COc1ccc(O[C@@H]2O[C@H](CO[C@]3(C(=O)O)C[C@H](O)[C@@H](NC(=O)CO)[C@H]([C@H](O)[C@H](O)CNCc4ccc(-c5ccccc5)cc4)O3)[C@H](O)[C@H](O)[C@H]2O)cc1
0.23 µM,12.5 µM,COc1ccc(O[C@@H]2O[C@H](CO[C@]3(C(=O)O)C[C@H](O)[C@@H](NC(=O)CO)[C@H]([C@H](O)[C@H](O)CNCc4ccc(-c5ccccc5O)cc4)O3)[C@H](O)[C@H](O)[C@H]2O)cc1
